Results reported in ChEMBL document CHEMBL3091336, “Analogs of the Allosteric Heat Shock Protein 70 (Hsp70) Inhibitor, MKT-077, as Anti-Cancer Agents” (ACS Med Chem Lett, 2013).
Activity calls are given as the source filed them. The rule behind the calls is not given here.

How the values were obtained:
[1] = biological target: Heat shock cognate 71 kDa protein (Homo sapiens, UniProt P11142); test: Binding affinity to human HSC70 after 3 hrs by ELISA
[2] = Drug metabolism in mouse liver microsomes assessed as compound life time; type: ADME, Microsome
In short: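 Compounds at 1 μM incubated with liver microsomes from C57BL/6 mice; disappearance of parent compound followed by LC–MS and reported as microsomal lifetime (t1/2, min).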

[3] = Half life in mouse liver microsomes at 1 uM incubated for 15 mins prior to beta-NADPH addition by LC-MS/MS analysis; type: ADME, Microsome; details: for half-life at 1 µM: liver microsomes; for t1/2: microsomes, 0.25 h, 1 µM
In short: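 Compounds at 1 μM incubated with mouse liver microsomes. Degradation followed by LC–MS and reported as half-life.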

[4] = system: MEF; test: Cytotoxicity against C57BL/6 mouse MEF assessed as growth inhibition after 72 hrs by MTT assay; type: cell-based; details: C57BL/6, MEF
In short: (§1)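 Antiproliferative activity measured by MTT assay. EC50 is the average of triplicate experiments, with error as SEM.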

[5] = system: MCF7; test: Cytotoxicity against human MCF7 cells assessed as growth inhibition after 72 hrs by MTT assay; type: functional, cell-based; details: MCF7, 72 h; in short: as §1
[6] = system: MDA-MB-231; test: Cytotoxicity against human MDA-MB-231 cells assessed as growth inhibition after 72 hrs by MTT assay; type: functional, cell-based; details: MDA-MB-231, 72 h; in short: as §1
[7] = system: MCF7; test: Upregulation of Hsp90 protein expression in human MCF7 cells at 0.6 to 10 uM after 24 hrs by Western blot analysis; type: functional, cell-based
In short: (§2)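 MCF7 and MDA-MB-231 cells treated for 24 h across a range of concentrations. Lysates Western blotted for p53, Akt1, Raf1, Hsp70 and Hsp90. Representative of triplicate experiments.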

[8] = system: MCF7; test: Upregulation of Hsp70 protein expression in human MCF7 cells at 0.6 to 10 uM after 24 hrs by Western blot analysis; type: functional, cell-based; in short: as §2
[9] = system: MDA-MB-231; test: Upregulation of Hsp90 protein expression in human MDA-MB-231 cells at 0.6 to 10 uM after 24 hrs by Western blot analysis; type: functional, cell-based; in short: as §2
[10] = system: MDA-MB-231; test: Upregulation of Hsp70 protein expression in human MDA-MB-231 cells at 0.6 to 10 uM after 24 hrs by Western blot analysis; type: functional, cell-based; in short: as §2
[11] = system: MCF7; test: Inhibition of HSP70 in human MCF7 cells assessed as induction of […] p53 level at 5 to 10 uM after 24 hrs by Western blot analysis; type: cell-based; in short: as §2
[12] = system: MCF7; test: Inhibition of HSP70 in human MCF7 cells assessed as reduction of Raf level at 0.6 to 10 uM after 24 hrs by Western blot analysis; type: cell-based
In short: (§3)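 MCF7 or MDA-MB-231 cells treated for 24 h across a range of concentrations. Lysates probed by Western blot for the Hsp70 clients p53, Akt1 and Raf1, alongside Hsp70 and Hsp90. Blots are representative of experiments run in triplicate.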

[13] = system: MCF7; test: Inhibition of HSP70 in human MCF7 cells assessed as reduction of Akt1 level at 0.6 to 10 uM after 24 hrs by Western blot analysis; type: cell-based; in short: as §3
[14] = system: MDA-MB-231; test: Inhibition of HSP70 in human MDA-MB-231 cells assessed as reduction of Raf level at 0.6 to 10 uM after 24 hrs by Western blot analysis; type: cell-based; in short: as §3
[15] = system: MDA-MB-231; test: Inhibition of HSP70 in human MDA-MB-231 cells assessed as reduction of Akt1 level at 0.6 to 10 uM after 24 hrs by Western blot analysis; type: cell-based; in short: as §3
[16] = Selectivity ratio of EC50 for C57BL/6 mouse MEF to EC50 for human MDA-MB-231 cells; type: ADME; details: C57BL/6, mouse and human, mouse embryonic fibroblasts (MEF) versus MDA-MB-231 cells
In short: (§4)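 Antiproliferative EC50 values measured by MTT assay in mouse embryonic fibroblasts and in the breast cancer line (MCF7 or MDA-MB-231), averaged over triplicate experiments, error SEM. Selectivity taken as the ratio of fibroblast EC50 to cancer-cell EC50.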

[17] = Selectivity ratio of EC50 for C57BL/6 mouse MEF to EC50 for human MCF-7 cells; type: ADME, cell-based; details: C57BL/6, mouse and human, mouse embryonic fibroblasts (MEF) versus MCF-7 cells; read-out: Ratio EC50; in short: as §4
[18] = Binding affinity to [1H-15N]-DnaK (1 to 388) nucleotide binding domain (unknown origin) at 200 uM by NMR analysis
[19] = system: MCF7; test: Induction of autophagic flux in human MCF7 cells assessed as decrease in p62 monomer level at 5 to 10 uM after 24 hrs; type: functional, cell-based
[20] = system: MCF7; test: Induction of autophagic flux in human MCF7 cells assessed as increase in p62 oligomerization at 5 to 10 uM after 24 hrs; type: functional, cell-based
[21] = system: MDA-MB-231; test: Induction of autophagic flux in human MDA-MB-231 cells assessed as increase in p62 oligomerization at 5 to 10 uM after 24 hrs; type: functional, cell-based
[22] = system: MDA-MB-231; test: Induction of apoptosis in human MDA-MB-231 cells assessed as PARP cleavage at 10 uM after 48 hrs; type: functional, cell-based
In short: (§5)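 MDA-MB-231 cells treated for 48 h. Cleavage of caspase 3 and PARP detected by Western blot. Representative of duplicate experiments.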

[23] = system: MDA-MB-231; test: Induction of apoptosis in human MDA-MB-231 cells assessed as caspase-3 cleavage at 10 uM after 48 hrs; type: functional, cell-based; in short: as §5
[24] = system: MDA-MB-231; test: Induction of autophagic flux in human MDA-MB-231 cells assessed as decrease in p62 monomer level at 5 to 10 uM after 24 hrs; type: functional, cell-based

Chain of Heat shock cognate 71 kDa protein (P11142 whole entry): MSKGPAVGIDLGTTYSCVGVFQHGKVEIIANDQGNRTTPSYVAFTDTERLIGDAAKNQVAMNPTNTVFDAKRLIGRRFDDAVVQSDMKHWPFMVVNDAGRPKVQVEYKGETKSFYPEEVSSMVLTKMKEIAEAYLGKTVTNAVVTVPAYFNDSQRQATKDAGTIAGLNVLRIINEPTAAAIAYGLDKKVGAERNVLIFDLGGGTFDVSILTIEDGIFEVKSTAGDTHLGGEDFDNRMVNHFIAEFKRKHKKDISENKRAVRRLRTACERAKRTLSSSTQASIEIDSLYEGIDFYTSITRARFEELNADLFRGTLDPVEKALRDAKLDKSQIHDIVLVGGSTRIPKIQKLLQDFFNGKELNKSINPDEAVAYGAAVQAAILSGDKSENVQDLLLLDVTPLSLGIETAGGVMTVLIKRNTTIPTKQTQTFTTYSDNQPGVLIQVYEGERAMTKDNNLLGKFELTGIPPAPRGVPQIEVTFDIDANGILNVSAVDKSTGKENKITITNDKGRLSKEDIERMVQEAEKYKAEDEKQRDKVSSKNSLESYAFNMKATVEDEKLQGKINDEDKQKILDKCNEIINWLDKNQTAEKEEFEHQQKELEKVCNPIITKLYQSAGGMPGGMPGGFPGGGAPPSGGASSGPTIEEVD

| Kd [1] [µM] | SMILES | EC50 [4] [µM] | EC50 [5] [µM] | EC50 [6] [µM] | t1/2 [3] | also measured |
| --- | --- | --- | --- | --- | --- | --- |
| 1.7 | CCn1c(=O)/c(=C2\Sc3cc(Cl)ccc3N2C)s/c1=C\c1cccc[n+]1CCCCCCNC(=O)CCCC[C@@H]1SC[C@@H]2NC(=O)N[C@@H]21 | – | – | – | – | – |
| 2.6 | CCn1c(=O)/c(=C2\Sc3c(Cl)cccc3N2C)s/c1=C\c1cccc[n+]1CCCCCCNC(=O)CCCC[C@@H]1SC[C@@H]2NC(=O)N[C@@H]21 | – | – | – | – | – |
| 4 | CCn1c(=O)/c(=C2\Sc3ccc(Cl)cc3N2C)s/c1=C\c1cccc[n+]1CCCCCCNC(=O)CCCC[C@@H]1SC[C@@H]2NC(=O)N[C@@H]21 | – | – | – | – | – |
| 2 | CCn1c(=O)/c(=C2\Sc3ccccc3N2C)s/c1=C\c1cccc[n+]1CCCCCCNC(=O)CCCC[C@@H]1SC[C@@H]2NC(=O)N[C@@H]21 | – | – | – | – | – |
| 5.4 | CCn1c(=O)/c(=C2\Sc3cc(OC)ccc3N2C)s/c1=C\c1cccc[n+]1CCCCCCNC(=O)CCCC[C@@H]1SC[C@@H]2NC(=O)N[C@@H]21 | – | – | – | – | – |
| 0.9 | CCn1c(=O)/c(=C2\Sc3ccc(OC)cc3N2C)s/c1=C\c1cccc[n+]1CCCCCCNC(=O)CCCC[C@@H]1SC[C@@H]2NC(=O)N[C@@H]21 | – | – | – | – | – |

The remaining lines, values behind:

| SMILES | Kd [1] [µM] | EC50 [4] [µM] | EC50 [5] [µM] | EC50 [6] [µM] | t1/2 [3] | also measured |
| --- | --- | --- | --- | --- | --- | --- |
| CCn1c(=O)/c(=C2\Sc3ccccc3N2C)s/c1=C\c1cccc[n+]1CC.[Cl-] | – | > 50 | 2.2 | 1.4 | – | Time [2]: 4.4 min; half-life at 1 µM [3]: < 5 min |
| CCn1c(=O)/c(=C2\Sc3cccc(F)c3N2C)s/c1=C\c1scc[n+]1Cc1ccccc1.[Cl-] | – | 8.3 | 1 | 0.4 | ND(Insoluble) | Activity [7]: inactive; Activity [8]: inactive; Activity [9]: inactive; Activity [10]: inactive; inhibition [11]: Active; inhibition [12]: 25%; inhibition [13]: 25%; inhibition [14]: 25%; inhibition [15]: 25%; selectivity ratio [16]: 21; selectivity ratio [17]: 8 |
| CCn1c(=O)/c(=C2\Sc3ccc(F)cc3N2C)s/c1=C\c1cccc[n+]1CCCCCCNC(=O)CCCC[C@@H]1SC[C@@H]2NC(=O)N[C@@H]21 | 2.3 | – | – | – | – | – |
| CCn1c(=O)/c(=C2\Sc3cc(Cl)ccc3N2C)s/c1=C\c1scc[n+]1Cc1ccccc1.[Cl-] | – | 24 | 0.7 | 0.4 | 37 min | Activity [18]: Active; Activity [19]: Active; Activity [20]: Active; Activity [21]: Active; Activity [22]: Active; Activity [23]: Active; Activity [24]: Active |
| CCn1c(=O)/c(=C2\Sc3cc(F)ccc3N2C)s/c1=C\c1cccc[n+]1CCCCCCNC(=O)CCCC[C@@H]1SC[C@@H]2NC(=O)N[C@@H]21 | 1.5 | – | – | – | – | – |
| CCn1c(=O)/c(=C2\Sc3cc(C(F)(F)F)ccc3N2C)s/c1=C\c1cccc[n+]1CCCCCCNC(=O)CCCC[C@@H]1SC[C@@H]2NC(=O)N[C@@H]21 | 1 | – | – | – | – | – |
| CCn1c(=O)/c(=C2\Sc3c(F)cccc3N2C)s/c1=C\c1cccc[n+]1CCCCCCNC(=O)CCCC[C@@H]1SC[C@@H]2NC(=O)N[C@@H]21 | 1.9 | – | – | – | – | – |
| CCn1c(=O)/c(=C2\Sc3ccc(Cl)cc3N2C)s/c1=C\c1scc[n+]1Cc1ccccc1.[Cl-] | – | > 30 | 0.8 | 0.6 | ND(Insoluble) | – |
| CCn1c(=O)/c(=C2\Sc3cccc(Cl)c3N2C)s/c1=C\c1cccc[n+]1C.[Cl-] | – | > 50 | 7.8 | 4.4 | ND(Insoluble) | – |
| CCn1c(=O)/c(=C2\Sc3cc(Cl)ccc3N2C)s/c1=C\c1cccc[n+]1C.[Cl-] | – | > 50 | 9.5 | 8.3 | – | half-life at 1 µM [3]: 8.2 min |
| CCn1c(=O)/c(=C2\Sc3c(Cl)cccc3N2C)s/c1=C\c1cccc[n+]1C.[Cl-] | – | > 50 | 5.2 | 4.1 | ND(Insoluble) | – |
| CCn1c(=O)/c(=C2\Sc3ccc(Cl)cc3N2C)s/c1=C\c1cccc[n+]1C.[Cl-] | – | > 50 | 28 | 4.6 | ND(Insoluble) | – |
| CCn1c(=O)/c(=C2\Sc3cccc(F)c3N2C)s/c1=C\c1cccc[n+]1C.[Cl-] | – | > 50 | 2.2 | 4 | 15 min | – |
| CCn1c(=O)/c(=C2\Sc3cc(OC)ccc3N2C)s/c1=C\c1cccc[n+]1C.[Cl-] | – | > 50 | 11 | 4 | – | half-life at 1 µM [3]: 10 min |
| CCC[n+]1ccccc1/C=c1\s/c(=C2/Sc3ccccc3N2C)c(=O)n1CC.[Cl-] | – | > 50 | 2.8 | 1.6 | ND(Insoluble) | – |
| CCn1c(=O)/c(=C2\Sc3ccccc3N2C)s/c1=C\c1cccc[n+]1Cc1ccccc1.[Cl-] | – | > 50 | 1.5 | 1 | ND(Insoluble) | – |
| CCn1c(=O)/c(=C2\Sc3c(F)cccc3N2C)s/c1=C\c1cccc[n+]1C.[Cl-] | – | > 50 | 8.5 | 6.2 | 16 min | – |
